Assay outcomes from PubChem.
rCAG RNA binder – binders of r(CAG) RNA repeats, primary screen, biochemical, fluorescence; r(CAG) RNA repeat, TO-PRO-1 dye displacement fluorescence; inhibition, % at 3 µM; 1.3% of 370,000 active; AID 651821, 2012;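 active = inhibition above the plate cutoff, the mean of all test compounds on that plate plus 3 SD, cut at about 35% in these data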;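 note: higher means more dye released from RNA so lower well fluorescence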
PG9 Ab binder – binders of HIV-1 gp120 antibody PG9, primary screen, biochemical, TR-FRET | TR-FRET gp120-PG9 antibody binding | HIV-1 gp120 / PG9 antibody interaction | inhibition, % at 6.7 µM | 0.43% of 360,000 active; in the data active = inhibition above about 8.5%
NR2E3 ag-1 – inhibitors of NR2E3-RetCOR corepressor binding, primary screen, NR2E3 agonist project, biochemical, TR-FRET, GST-NR2E3, biotin-RetCOR; Photoreceptor-specific nuclear receptor (Homo sapiens), Q9Y5X4; 1536-well; inhibition of corepressor binding, % at 4.78 µM; 0.12% of 320,000 active; AID 2300, 2010;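 active = percent inhibition above the cutoff of mean plus 3 SD of all tested compounds, set per screening campaign, cut at about 20% in these data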
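Test system: GST-NR2E3 and biotin-RetCOR proteins | Quantity: 1.35 nM GST-tagged NR2E3 final | Medium: Tris pH 7.5 | Also added: 7 nM biotin-RetCOR | Dosing: Compound at 4.8 µM, single dose | Timing: 5 h at 4 °C | Detection: Time-resolved FRET | Read-out basis: Percent inhibition | Benchmarks: Biotin wells as high control, 0.6% DMSO wells as low control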
NR2E3 ag-2 – NR2E3 agonists in two-hybrid cells, primary screen, cell-based, luminescence, CHO-S, Gal4-NCOR/VP16-NR2E3. luciferase. inhibition of corepressor binding, % at 3.98 µM. 0.35% of 360,000 active. AID 602229, 2012;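 active = inhibition above the mean of all tested compounds plus 3 SD, cut at about 70% in these data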;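 note: higher means lower luciferase signal from less NR2E3 corepressor binding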
Rev-erbA mod – modulators of Rev-erb alpha DNA binding, primary screen, biochemical, FITC-DNA, fluorescence polarization, uHTS; 0.79% of 370,000 active; activity, % at 10 µM; Rev-erbα–FITC-DNA binding, 90 min; Nuclear receptor subfamily 1 group D member 1 (Homo sapiens), P20393;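 active = activity above about 14%, limit read from the data; passing the limit was not always enough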
Target sequence (P20393 whole entry, looked up): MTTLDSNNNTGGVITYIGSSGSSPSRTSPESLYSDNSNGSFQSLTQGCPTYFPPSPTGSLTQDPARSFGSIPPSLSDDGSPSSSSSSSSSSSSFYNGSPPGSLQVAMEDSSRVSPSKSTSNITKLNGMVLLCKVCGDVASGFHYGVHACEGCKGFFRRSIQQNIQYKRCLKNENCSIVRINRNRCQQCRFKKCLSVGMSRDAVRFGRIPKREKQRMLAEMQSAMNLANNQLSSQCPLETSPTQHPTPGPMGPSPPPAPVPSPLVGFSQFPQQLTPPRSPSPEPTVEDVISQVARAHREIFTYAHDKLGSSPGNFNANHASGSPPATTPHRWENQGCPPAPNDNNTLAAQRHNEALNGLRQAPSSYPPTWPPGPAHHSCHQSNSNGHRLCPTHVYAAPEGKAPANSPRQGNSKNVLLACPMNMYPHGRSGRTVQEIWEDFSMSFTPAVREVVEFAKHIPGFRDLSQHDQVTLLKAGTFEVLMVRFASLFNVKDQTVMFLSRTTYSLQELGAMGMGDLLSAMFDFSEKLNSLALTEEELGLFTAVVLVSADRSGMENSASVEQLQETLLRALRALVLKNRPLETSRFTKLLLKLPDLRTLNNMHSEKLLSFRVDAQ
NR1D1 mod conf – modulators of Rev-erb alpha DNA binding, confirmation, biochemical, FITC-DNA, fluorescence polarization, single point; activation, % at 25 µM; 61% of 3,000 active; shares compounds with Rev-erbA mod; 90 min;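 active = activation at or above a set limit, or at least 3 SD above the negative control mean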
RORg DNA counter – modulation of RORgamma DNA binding, dose response, counter-screen for Rev-erb alpha modulator project, biochemical, fluorescence polarization, FITC-DNA. shares compounds with Rev-erbA mod. purified RORgamma protein-FITC-DNA binding. IC50, µM. 8% of 910 active;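 active = Compounds whose fitted half-maximal concentration for disrupting protein-DNA binding is below 10 micromolar; the record names Rev-erb in its text, so the target is in doubt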
Large screens that a line does not name were inactive (follow-up assays come after a bar, where shown). Rows were chosen to be rich in hits. Some 2.6% of all compounds tested hit in one or more screens of this group.

CC1CCN(S(=O)(=O)c2cc(C(=O)NC3(C)CCS(=O)(=O)C3)ccc2Br)CC1 (stereo not given)	none
Cc1ccc(-c2cc(NC(=O)c3ccccc3)on2)cc1	none
Cc1ccc(Nc2nc3ccccc3nc2-n2nc(C)cc2C)cc1	none
O=[N+]([O-])c1ccc(N2CCCCC2)s1	Rev-erbA mod 23 | NR1D1 mod conf 18
Cc1cc(NC(=O)CSc2nc3c(cc2C#N)CCC3)no1	Rev-erbA mod 23 | NR1D1 mod conf inactive
O=C(Nc1ccnn1C1CCN(Cc2ccn[nH]2)CC1)c1ccccc1	Rev-erbA mod 16 | NR1D1 mod conf inactive
C=CCn1c(C)c(/C=C/c2cc[n+](C)cc2)c2ccccc21	Rev-erbA mod 237 | NR1D1 mod conf 213 | RORg DNA counter inactive
CC(=O)c1cc(C#N)c(NCc2cc(-c3ccccc3)no2)nc1C	Rev-erbA mod 26 | NR1D1 mod conf 18
COCCN(C(=O)COc1ccc(Cl)cc1)c1nnc(-c2cccnc2)s1	Rev-erbA mod 24 | NR1D1 mod conf inactive
COC(=O)c1cc(-c2cc3ccccc3s2)c(=O)n2c1CCC2	Rev-erbA mod 58 (no result: PG9 Ab binder, NR2E3 ag-1, NR2E3 ag-2) | NR1D1 mod conf 40 | RORg DNA counter inactive
Cc1cccc(C)c1OC(=O)CSc1nnc(-c2ccccc2O)o1	Rev-erbA mod 29 | NR1D1 mod conf 26
COC(=O)c1ccc(C(=O)OC)c(NC2=NS(=O)(=O)c3ccccc32)c1	Rev-erbA mod 21 | NR1D1 mod conf inactive
Cc1ccc(S(=O)(=O)NCCCCC(NC(=O)OC(C)(C)C)C(=O)O)cc1 (stereo not given) (tested in a mixture with another compound)	none
Clc1ccc(N(CC2CO2)CC2CO2)cc1 (stereo not given)	none (no result: NR2E3 ag-1)
Cc1cc(NC(=O)CSc2nc3sc4c(c3c(=O)n2C)CCCC4)no1	none
Cc1cccc(OCc2nnc(SCC(=O)O)n2Cc2ccccc2)c1	none
CCOC(=O)c1c(-c2cccs2)csc1NC(=O)c1ccncc1	Rev-erbA mod 29 | NR1D1 mod conf 28
Nc1c(-c2ccccc2)cnc2c(-c3ccccc3)cnn12	none
FC(F)(F)c1cc(-c2cccs2)nc2cc(-c3ccccc3)nn12	Rev-erbA mod 33 | NR1D1 mod conf inactive
O=C(Nc1ccc2c(c1)OCCO2)C1c2ccccc2OCC(=O)N1C1CC1 (stereo not given)	none (no result: NR2E3 ag-1)
O=C(c1ccccc1)N1N=C(c2ccccc2O)CC1c1ccccc1 (stereo not given)	Rev-erbA mod 57 | NR1D1 mod conf 36 | RORg DNA counter 6.9
CC1(C(=O)NS(=O)(=O)c2ccccc2)CCN1C(=O)COc1ccc(Cl)cc1 (stereo not given)	none (no result: NR2E3 ag-1)
O=C(c1ccccc1NS(=O)(=O)c1ccc(Br)cc1)N1CCOCC1	none (no result: NR2E3 ag-1)
S=C(SCc1cc(Cl)cc2c1OCOC2)N1CCSCC1	none (no result: NR2E3 ag-1, NR2E3 ag-2)
O=C(NCCc1ccccc1F)C1CCC(=O)N(Cc2ccccc2F)C1 (stereo not given)	none
O=C(N=c1ccn(-c2nc3ccccc3nc2NS(=O)(=O)c2ccc(Cl)cc2)cc1)c1cccs1	Rev-erbA mod 91 | NR1D1 mod conf 33 | RORg DNA counter inactive
Cc1ccc(C(C)C)c(OCC(=O)NNC(=O)Nc2ccccc2)c1	none
O=C(c1cc2cc(Cl)ccc2[nH]1)N1CCc2ccccc2C1	Rev-erbA mod 60 | NR1D1 mod conf inactive
Cn1cc(C(=O)NCc2cccs2)c(=O)c2cc(S(=O)(=O)N3CCCC3)ccc21	Rev-erbA mod 28 | NR1D1 mod conf 25
CN(C)c1nc(-c2cccnc2)nc(-c2ccccc2)c1C#N	Rev-erbA mod 37 (no result: NR2E3 ag-1) | NR1D1 mod conf 29 | RORg DNA counter inactive
C[C@@H]1C=CCCO[C@]12C(=O)N(CC1CC1)c1cccc(Br)c12	Rev-erbA mod 13 (no result: NR2E3 ag-1, NR2E3 ag-2) | NR1D1 mod conf inactive
O=C(C1CCCCC1)N1C[C@@H](O)[C@H](n2cc(-c3ccc(F)cc3)nn2)C[C@@H]1c1ccccc1	none (no result: NR2E3 ag-1)
O=C(Nc1cccc(F)c1)C1CCCN(C(=O)c2ccc(Cl)cc2)C1 (stereo not given)	none
CCCNC(=O)C1(C)CCCN(C(=O)c2cc(F)ccc2C)C1 (stereo not given)	none (no result: NR2E3 ag-1)
CCN(CC)c1ccc(-c2c(C#N)c(N)nc(OC)c2C#N)cc1	Rev-erbA mod 178 | NR1D1 mod conf 137 | RORg DNA counter inactive
CCCCN(C)S(=O)(=O)c1ccc(C(=O)N=c2sc3cc(NC(C)=O)ccc3n2C)cc1	Rev-erbA mod 42 | NR1D1 mod conf inactive
COc1ccc(C(=O)/C(C#N)=N/Nc2ccc([N+](=O)[O-])cc2)cc1	Rev-erbA mod 44 | NR1D1 mod conf 36 | RORg DNA counter inactive
CCOC(=O)c1c(N)sc2c1CCN(Cc1ccccc1)C2	none (no result: rCAG RNA binder, PG9 Ab binder, NR2E3 ag-1, NR2E3 ag-2)
COc1cccc(C(=O)Nc2nnc(S(=O)(=O)N(C)Cc3ccccc3)s2)c1	none
CC(C)n1cc(/C=C/c2cc[n+](C)cc2)c2ccccc21	Rev-erbA mod 209 (no result: NR2E3 ag-1) | NR1D1 mod conf 203 | RORg DNA counter inactive
CCc1nc2ccc(C(=O)NCCN3CCOCC3)cn2c1N(CC)CCOC	none (no result: NR2E3 ag-1)
COc1ccc(CCNC(=O)c2cc(-c3ccccn3)nc3c(Cl)cccc23)cc1OC	none
CC(C)c1nc2sc3c(SCC(N)=O)ncnc3c2c2c1CCC2	Rev-erbA mod 869 | NR1D1 mod conf 711 | RORg DNA counter inactive
CC(C)(C)n1nnnc1C(c1ccccc1)N1CCN(c2ncc(C(F)(F)F)cc2Cl)CC1 (stereo not given)	none (no result: NR2E3 ag-1)
C[C@H]1CN([C@@H](C)CO)C(=O)c2cccc(NC(=O)c3cnccn3)c2O[C@@H]1CN(C)S(=O)(=O)c1ccc(F)cc1	none (no result: rCAG RNA binder, PG9 Ab binder, NR2E3 ag-1, Rev-erbA mod)
Cc1ccc(-c2csc3nnc(SCC(=O)Nc4nsc(-c5ccccc5)n4)n23)cc1	none
O=C(NNC(=S)Nc1cccc(C(F)(F)F)c1)c1ccccc1Cl	none
CC(C)NC(=O)/C(C#N)=C\c1ccc(N(C)C)o1	Rev-erbA mod 15 | NR1D1 mod conf inactive
O=S(=O)(Nc1ccc(S(=O)(=O)Nc2ccccc2)cc1)c1ccccc1	none
CC(C)Nc1nc(-c2cccnc2)nc(-c2ccc(Cl)cc2)c1C#N	Rev-erbA mod 247 | NR1D1 mod conf 55 | RORg DNA counter inactive
O=C(O)CCCC(=O)Nc1cccc(C(=O)Nc2ccccc2C(=O)O)c1	none
